High-throughput results: PubChem, several laboratories
In the library only some 2.7% were active in any assay of this set; here they are far more common.
HGIII-sPLA2 inh = Blocks human group III sPLA2 activity; QFRET BODIPY PC-A2 liposome hydrolysis, fluorescence; inhibition, % at 12.2 µM; 0.56% of 370,000 active;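 active = inhibition above mean plus 3 SD of compounds lying within the high and low control bounds, cut at about 19% in these data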;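 note: 0% = median of test compound wells and 100% = no enzyme DMSO wells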
ARFGAP1 inh = inhibits rat ARF GTPase activating protein 1; Arfgap1-stimulated ARF1 GTP hydrolysis, GDP FP detection; AID 651572; inhibition, % at 16.5 µM; Q62848; 0.26% of 360,000 active;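 active = inhibition above a per-plate limit, mean inhibition of low control wells plus 3 SD, cut at about 25% in these data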;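 note: 0% = DMSO wells with enzyme and 100% = wells lacking Arfgap1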
Target sequence (Q62848 1-136 limits assumed): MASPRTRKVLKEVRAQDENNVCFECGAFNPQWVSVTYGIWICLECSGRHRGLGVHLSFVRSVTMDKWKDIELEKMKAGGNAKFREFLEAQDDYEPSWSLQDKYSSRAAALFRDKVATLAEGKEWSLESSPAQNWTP
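Material: truncated rat Arfgap1 GAP domain; Incubation: compound-enzyme preincubation 20 min, reaction 120 min, detection 60 min, 25 °C; Read-out: percent inhibition of Arfgap1-stimulated GTP hydrolysis; Technique: FP, GDP Alexa 633 tracer displaced from anti-GDP antibody, 620/688 nm; Controls: No-Arfgap1 wells (100%) versus DMSO full-reaction wells (0%); Replication: single well per compound.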
MsrA inhibitor = bovine MsrA inhibition; purified bovine MsrA, absorbance read-out; inhibition, % at 15.5 µM; 0.75% of 360,000 active; AID 651718; in the data active = inhibition above about 4.5%;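 note: 0% = vehicle wells with enzyme and 100% = reference inhibitor wells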
ASAP1 inh = ASAP1 ArfGAP inhibition; Q9ULH1; ASAP1-stimulated ARF1 GTP hydrolysis, GDP FP detection; inhibition, % at 16.5 µM; 0.19% of 360,000 active; AID 624377; in the data active = inhibition above about 25%;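 note: 0% = vehicle with enzyme and substrate and 100% = no enzyme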
Target sequence (Q9ULH1 325-724 limits assumed): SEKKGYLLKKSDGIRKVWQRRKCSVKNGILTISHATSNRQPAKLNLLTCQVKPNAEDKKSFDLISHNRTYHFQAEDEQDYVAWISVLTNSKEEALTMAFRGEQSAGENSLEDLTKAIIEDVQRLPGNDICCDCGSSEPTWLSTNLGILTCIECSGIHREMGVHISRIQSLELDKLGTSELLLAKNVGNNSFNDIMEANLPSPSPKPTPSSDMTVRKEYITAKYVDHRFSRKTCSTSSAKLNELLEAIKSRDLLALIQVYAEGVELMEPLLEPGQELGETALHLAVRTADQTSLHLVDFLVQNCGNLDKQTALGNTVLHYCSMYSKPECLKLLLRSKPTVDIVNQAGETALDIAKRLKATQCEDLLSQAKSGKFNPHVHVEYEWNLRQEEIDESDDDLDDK
bovine MsrA act = activates bovine MsrA enzyme | purified bovine MsrA, absorbance read-out | 0.3% of 360,000 active | activation, % at 10.6 µM; in the data active = activation above about 7.5%;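 note: 0% = vehicle and 100% = reference activator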
NR1D1 modulator = modulators of human Rev-erb alpha DNA binding; P20393; Rev-erbα–FITC-DNA binding, fluorescence polarization, 90 min; activity, % at 10 µM; 0.79% of 370,000 active; AID 1259318;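 active = activity above about 14%, limit read from the data; passing the limit was not always enough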;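 note: 0% = DMSO wells with 35 nM protein and 100% = DMSO wells with 750 nM protein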
Rev-erbA confirm = confirmation of modulators of human Rev-erb alpha DNA binding; shares compounds with NR1D1 modulator; Rev-erb alpha FITC-DNA binding, fluorescence polarization, 90 min; activation, % at 25 µM; 61% of 3,000 active;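 active = activation at or above a set limit, or at least 3 SD above the negative control mean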;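 note: 0% = 35 nM protein with DMSO and 100% = 750 nM protein high control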
RORg counter = RORgamma DNA-binding activity, dose-response counter-screen. shares compounds with NR1D1 modulator. purified RORgamma protein-FITC-DNA binding, fluorescence polarization. IC50, µM. 8% of 910 active;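 active = Compounds whose fitted half-maximal concentration for disrupting protein-DNA binding is below 10 micromolar; the record names Rev-erb in its text, so the target is in doubt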
* marks the source's active call; other numbers are inactive results; i = inactive; nt = no result given.

SMILES	HGIII-sPLA2 inh	ARFGAP1 inh	MsrA inhibitor	ASAP1 inh	bovine MsrA act	NR1D1 modulator	Rev-erbA confirm	others
O=C(Cn1c2ccccc2c(=O)c2ccccc21)Nc1cccc(F)c1	-3	6	1	4	-5	28*	16
CC1CN(C(=O)CSc2nc(N)c(NC(=O)c3ccc(C(F)(F)F)cc3)c(=O)[nH]2)CC(C)O1 (stereo not drawn)	4	9	0	-2	-7	-6	nt
Cc1ccccc1OCC(=O)Nc1sc(C(=O)Nc2cccc(C)c2C)c(C)c1C#N	nt	nt	nt	nt	-7	54*	23*
COc1cccc(-c2c(C#N)c(SC)nc3cc(C)nn23)c1	8	0	2	-1	-8	39*	18
CC1(C(=O)NCC2CCCCC2)CCN1CCc1ccccc1 (stereo not drawn)	1	9	0	-5	-1	-1	nt
CCC(C)NC(=O)Cc1c(OC)ccc2cc(Br)ccc12 (stereo not drawn)	8	-2	0	-16	-5	23*	40*	RORg counter=>40
Cc1ccccc1OCCC(=O)Nc1ccc2c(C)cc(=O)oc2c1	-8	-7	1	3	-4	23*	6
COC(=O)c1c(NC2=NS(=O)(=O)c3ccccc32)sc2c1CCC(C(C)(C)C)C2 (stereo not drawn)	3	-2	1	-7	-2	30*	19*
Cc1ccc(Sc2cnc3ccccc3n2)cc1	0	3	1	8	2	40*	33*	RORg counter=>40
Oc1cccc(C=NNc2ccccn2)c1	-5	-9	1	7	-2	-2	nt
O=C(c1cccc(F)c1)n1ccc2ccc(-c3ccc4ccn(Cc5ccccc5)c4c3)cc21	6	nt	nt	nt	nt	8	nt
CCCS(=O)(=O)NC(=O)C1(C)CCN(C(=O)c2nc(C)oc2C)C1 (stereo not drawn)	-2	7	-1	-4	-2	-9	nt
O=C(CSc1nc2c(c(C(F)(F)F)n1)CCc1ccccc1-2)NCc1ccccc1	2	13	0	0	-1	97*	40*	RORg counter=i
Cc1nn(-c2ccc(F)cc2)c2c1cc(C#N)c1nc3ccccc3n12	-2	2	-2	-2	-1	60*	39*
CCOc1ccc(/C(CC)=N/NC(=O)C2(C)CC2(Br)Br)cc1 (stereo not drawn)	2	2	-1	-1	-3	31*	46*	RORg counter=>40
CCc1nnc(NC(=O)CSc2nnc(-c3ccccc3NC(=O)c3ccccc3)o2)s1	-2	2	1	-17	-9	28*	7
CCCCCCSc1ccc(-c2nc3cnccn3c2NCCCC)cc1	1	18	0	-7	0	25*	14
CCc1cc2ccc(OC)cc2nc1SCC(=O)Nc1cc(C)on1	0	1	-1	-5	-4	75*	57*	RORg counter=>40
CCCCc1nc(SCC(=O)N2CCCCC2)c2c(=O)n(C)c(=O)n(C)c2n1	6	9	-1	6	0	6	nt
COC(=O)c1ccc(C23CC4(C2)[C@H](CN(Cc2cccnc2)[C@@H]4c2ccccc2)C3c2ccccc2)cc1 (stereo partly drawn)	6	6	1	5	1	6	nt
CCc1ccc(-c2cc(C)no2)cc1S(=O)(=O)N1CCN(c2ccc(C(C)=O)cc2)CC1	1	6	0	4	-4	27*	18*
CC1CC(C)CN(S(=O)(=O)c2ccc3c(c2)n(C)c(=O)c(=O)n3C)C1 (stereo not drawn)	2	-2	1	9	-3	66*	0
O=C(CSc1ncnc2c1oc1ccccc12)Nc1ccccc1F	0	6	-1	3	-2	606*	616*	RORg counter=>40
Cc1cc(C)c(NC(=O)COc2ccccc2C(=O)Nc2ccc3c(c2)oc2ccccc23)c(C)c1	-4	-5	-1	-11	-3	32*	37*	RORg counter=>40
CCCCOc1ccc(N(CC(=O)NC2CCCCC2)C(=O)c2snc(C(N)=O)c2N)cc1	5	4	0	3	-1	64*	41*	RORg counter=i
SMILES	HGIII-sPLA2 inh	ARFGAP1 inh	MsrA inhibitor	ASAP1 inh	bovine MsrA act	NR1D1 modulator	Rev-erbA confirm	others
CN(c1ccccc1)c1ccc(/C=C(\CCC(=O)O)c2nc3ccccc3s2)cc1[N+](=O)[O-]	-2	-29	1	2	-1	-2	nt
CC(C)(C)c1ccc(C(=O)N2CCNCC2)cc1	-9	-7	1	3	-5	0	nt
CCC(C)(C)NC(=O)CN(Cc1ccc2c(c1)OCO2)C(=O)CCC(=O)Nc1ccccn1	-4	-9	0	-20	-2	27*	5
CC(=O)NNC(=S)NC(=O)c1ccc(C)cc1	4	-8	0	0	-1	-6	nt
O=[N+]([O-])c1ccc(NCCNS(=O)(=O)c2ccccc2)cc1	-5	-1	0	6	-4	3	nt
CCc1ccc(Nc2n[n+](-c3ccccc3)c(-c3ccc(OCc4ccccc4)cc3)s2)cc1	4	-3	0	0	-2	16*	5
COCCn1c(-c2ccc(C)cc2)nc2c(c(=O)c3ccccc3n2C)c1=O	1	-1	-1	-3	-2	-3	nt
O=C(CCSc1nnc2ccc3ccccc3n12)Nc1ccc(F)cc1	2	10	0	-3	-7	44*	22*
CC(c1ccc(NC(=O)OC(C)(C)C)cc1)c1cn(C)c2ccccc12 (stereo not drawn)	-37	nt	nt	nt	nt	-3	nt
Cc1ccc(NC2=C/C(=N/S(=O)(=O)c3cccs3)c3ccccc3C2=O)cc1C	-4	1	-1	-6	-5	2	nt
COc1ccc(N2CCN(c3nc(=S)n(-c4ccccc4)c(C)c3C(C)=O)CC2)cc1	3	-6	-2	14	-2	-2	nt
Cc1ccc2nc(-c3ccccn3)c(N)n2c1	-2	1	0	0	0	-4	nt
O=C1c2cccc3c(O)ccc(c23)C(=O)N1Cc1ccco1	-203	-8	-1	2	-6	36*	37*	RORg counter=>40
CCc1cc2cc(C)c(C)cc2nc1SCC(=O)Nc1cc(C)on1	-2	3	0	-7	-3	36*	2
CC(=O)c1ccc(N2CCN(S(=O)(=O)c3cc(-c4cc(C)no4)ccc3C(C)C)CC2)cc1	0	-2	2	-2	-4	26*	22*
CSc1ccc(/C=C(\NC(=O)c2ccc(C)cc2)C(=O)Nc2cccc(C)c2)cc1	18	3	0	-5	-3	-2	nt
